Experiments:
[1] = Partition coefficient (logP); format: physicochemical; settings: octanol/water
[2] = In vitro concentration at which 50% of human colon carcinoma cells (S1-B1-20) resistant to bisantrene have survived; format: ADME, cell-based, S1B1-20; settings: S1-B1-20 human colon carcinoma cells resistant to bisantrene, read-out: LD50 (the source's name)
Outline: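 S1-B1-20 cells (LS 174 T-derived S1 clone selected in bisantrene over 12–16 weeks), trypsinized, 20 000 cells/well. Test agent alone in DMSO (≤0.1% final), 0.1–80 µM, 3 days at 37 °C, 7% CO2. Survival by sulforhodamine B read at 540 nm versus untreated cells. Two to four measurement sets were made, and the value is the concentration giving 50% survival from a best-fit curve.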

[3] = tested on: S1B1-20; assay: In vitro concentration required to inhibit tumor activity on subclone of human colon carcinoma cells (S1-B1-20) resistant to bisantrene; format: functional, cell-based
Outline: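 S1-B1-20 cells (S1 clone of LS 174 T, selected in bisantrene over 12–16 weeks) plated at 20 000 cells/well with or without 20 μM bisantrene, plus test agent 0.1–80 μM from DMSO stock (final DMSO ≤0.1%). 3 days, 37 °C, 7% CO2. Survival by sulforhodamine B at 540 nm. IC50 from best-fit curve of difference score (survival alone minus survival with bisantrene) at 50; 2–4 sets of measurements.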

[4] = tested on: Mus musculus; assay: Relative tumor growth inhibition against human epidermoid carcinoma KB/8.5 implanted subcutaneously only in mice at 8 mg/kg (DOX); format: functional; settings: route subcutaneous
Outline: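 KB/8.5 cells grown in RPMI 1640 with 5% fetal calf serum plus colchicine (10 ng/mL), which was removed for two passages. 8 × 10^6 cells were then implanted sc in athymic nude mice. At 100-300 mg tumor mass, mice were grouped 5-10/group. Doxorubicin was given as a single iv dose (8 mg/kg). Tumor mass was measured on day 14, and relative growth was compared with saline control.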

[5] = tested on: Mus musculus; assay: Percent tumor growth inhibition against human epidermoid carcinoma KB/8.5 implanted subcutaneously in mice at 200 mg/kg of compound along with 8 mg/kg (DOX ) was determined; format: functional
Outline: (§1)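 Athymic nude mice bearing sc KB/8.5 tumors (8×10^6 cells, colchicine withdrawn for two passages), grouped at 100–300 mg tumor mass, 5–10 mice/group. Doxorubicin 8 mg/kg given once iv; reversal agent or placebo given sc 2 h before and 2 h after. Tumor mass on day 14 used for relative tumor growth versus doxorubicin alone; Student t-test on log RTG.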

[6] = tested on: Mus musculus; assay: Percent tumor growth inhibition against human epidermoid carcinoma KB/8.5 implanted subcutaneously in mice at 100 mg/kg of compound along with 8 mg/kg (DOX ) was determined; format: functional; outline: as §1
[7] = tested on: Mus musculus; assay: Percent increase in mean life span relative to treatment with an equivalent dose of vincristine alone at 25 mg/kg in mice with vincristine-resistantmurine leukemia P388/VCR cells; format: functional
Outline: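 CDF1 mice were implanted ip with 1 × 10^6 P388/VCR cells. Agent and 0.2 mg/kg vincristine were given simultaneously ip once daily, days 1–7. Mean survival over up to 30 days was compared with vincristine alone at an equivalent dose, giving % increase in life span. Student t-test was applied to mean survival time.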

[8] = tested on: Mus musculus; assay: Percent increase in mean life span in mice infected with leukemia P388/VCR, at 25 mg/Kg dose; format: functional
Outline: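 CDF1 mice (groups of 10–15) were implanted ip with 1 × 10^6 P388/VCR cells. Agent plus 0.2 mg/kg vincristine were given together ip once daily on days 1–7, starting 1 day post-implant, in cremophor/ethanol or propylene glycol/ethanol vehicle. Survival was recorded to 30 days. Result is the % increase in mean life span versus placebo control.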

[9] = tested on: Mus musculus; assay: Percent increase in mean life span when 0.2 mg/kg vincristine was administered ip once daily on days 1-7, in mice infected with leukemia P388/VCR; format: functional; set-up: concentration or dose not given beside the values; settings: route intraperitoneal
Outline: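 CDF1 mice bearing ip P388/VCR (1 × 10^6 cells) received 0.2 mg/kg vincristine ip once daily on days 1–7. Mean survival to 30 days was expressed as % increase in life span relative to placebo control.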

SMILES	logP ([1]; read-out: logP)	CC50 [2] [µM]	IC50 ([3]; Homo sapiens, S1B1-20) [µM]	Relative tumor growth [4]	further results
COc1ccc(C(C#N)(Cc2cccc(CN3CCc4cc(OC)c(OC)cc4C3)c2)Sc2ccc(C)cc2)cc1OC (stereo not given)	5.91	23.3	2.19	–	–
COc1ccc(C(C#N)(CCCCCN2CCc3cc(OC)c(OCc4ccccc4)cc3C2)Sc2ccc(C)cc2)cc1OC (stereo not given)	7.95	40	0.85	100	TGI [5]: 71%
COc1cc2c(cc1O)CN(CCCCCC(C#N)(SC1CCCCC1)c1ccc(OC)c(OC)c1)CC2 (stereo not given)	6	–	–	–	–
COc1ccc2c(c1)CCN(CCCCCC(Sc1ccc(C)cc1)c1ccc(OC)c(OC)c1)C2 (stereo not given)	7.88	22.2	3.09	–	–
COc1cc2c(cc1OC)CN(CCCCCCC(Sc1ccc(C)cc1)c1ccc(F)cc1)CC2 (stereo not given)	8.63	27	2.7	–	–
COc1ccc(CC2c3cc(OC)c(OC)cc3CCN2CCCCCC(C#N)(Sc2ccc(C)cc2)c2ccc(OC)c(OC)c2)cc1OC (stereo not given)	7.57	78.2	1.06	64	TGI [5]: 58%
COc1ccc(C(C#N)(CCCCN2CCc3cc(OC)c(OC)cc3C2)Sc2ccc(C)cc2)cc1OC.ClCCl (stereo not given)	–	–	–	–	logP [1]: 5.65
COc1ccc(C(C#N)(CCCCCN2CCc3cc(OC)c(OC)cc3C2)SC2CCCCC2)cc1OC (stereo not given)	6.28	14	0.46	67	TGI [6]: 69%
COc1ccc(C(C#N)(CCCCCN2CCc3cc(OC)c(OCCn4ccnc4)cc3C2)SC2CCCCC2)cc1OC (stereo not given)	5.96	8.39	0.96	–	–
COc1cc2c(cc1OC)CN(CCCCCC(Sc1ccc(C)cc1)c1ccc(OC(F)(F)F)cc1)CC2 (stereo not given)	8.44	16.9	2.07	100	TGI [6]: 51%
COc1ccc(C(CCCCCN2CCc3cc(OC)c(OC)cc3C2)SC2CCCCC2)cc1OC (stereo not given)	7.33	16.1	0.73	67	TGI [6]: 57%
CCCCCSC(CCCCCN1CCc2cc(OC)c(OC)cc2C1)c1ccc(OC)c(OC)c1 (stereo not given)	5.66	16.3	0.5	–	–
COc1ccc(C(C#N)(CC#CCCN2CCc3cc(OC)c(OC)cc3C2)Sc2ccc(C)cc2)cc1OC (stereo not given)	5.52	36	0.97	–	–
COc1cc2c(cc1O)CN(CCCCCC(C#N)(Sc1ccc(C)cc1)c1ccc(OC)c(OC)c1)CC2 (stereo not given)	5.9	24.9	3.11	–	–
COc1cc2c(cc1OC)CN(CCCCCCC(Sc1ccc(C)cc1)c1ccc(OC)c(OCCCl)c1)CC2 (stereo not given)	8.54	10.3	0.96	–	–
COc1cc2c(cc1O)CN(CCCCCC(C#N)(Sc1ccc(C)cc1)c1ccc(OC)c(OC)c1)C2 (stereo not given)	5.78	–	–	–	–
COc1ccc(C(C#N)(CCCN2CCc3cc(O)c(O)cc3C2C)Sc2ccc(C)cc2)cc1OC (stereo not given)	4.92	–	4.7	–	–
COc1ccc(C(CCCCCCN2Cc3cc(OC)c(OC)cc3C2)Sc2ccc(C)cc2)cc1OC (stereo not given)	7.32	22.1	1.84	75	TGI [6]: 60%
COc1ccc(C(C#N)(CCCCCN2Cc3cc(Cl)c(Cl)cc3C2)Sc2ccc(C)cc2)cc1OC (stereo not given)	7.4	–	10.5	57	TGI [5]: 94%
COc1ccc(C(CCCCCN2CCc3cc4c(cc3C2)OCO4)Sc2ccc(C)cc2)cc1OC (stereo not given)	7.31	24.9	–	100	TGI [5]: 57%
COc1ccc(C(C#N)(CCCCCN2Cc3cc(OC)c(OCCCl)cc3C2)Sc2ccc(C)cc2)cc1OC (stereo not given)	6.14	–	–	–	–

SMILES	logP ([1]; read-out: logP)	CC50 [2] [µM]	IC50 ([3]; Homo sapiens, S1B1-20) [µM]	Relative tumor growth [4]	further results
COc1ccc(C(CCCCCN2CCc3cc(OC)c(OC)cc3C2)SC(C)(C)C)cc1OC (stereo not given)	6.54	76.8	3.58	67	TGI [5]: 53%
COc1ccc(C(CCCCCN2CCc3cc(OC)c(OC)cc3C2)SCc2ccccc2)cc1OC (stereo not given)	6.63	15.1	1.98	77	TGI [6]: 68%
COc1ccc(C(C#N)(CCCCCN2CCc3cc(OC)c(OCCCl)cc3C2)SC2CCCCC2)cc1OC (stereo not given)	6.87	–	–	–	–
COc1ccc(C(CCCCCCN2CCc3cc(OC)c(OC)cc3C2)Sc2ccc(C)cc2)cc1O (stereo not given)	7.67	13.1	0.84	75	TGI [5]: 54%
COc1ccc(C(C#N)(CCCCCN2CCc3cc(OC)c(OC)cc3C2)Sc2ccccn2)cc1OC (stereo not given)	4.72	50.8	2.12	–	–
COc1ccc(C(CCCCCCN2CCc3cc(OC)c(OC)cc3C2)Sc2ccc(C)cc2)cc1OC (stereo not given)	7.95	13.2	0.9	45	TGI [6]: 64%
COc1ccc(C(CCCCCCN2CCc3cc(OC)c(OC)c(OC)c3C2)Sc2ccc(C)cc2)cc1OC (stereo not given)	7.38	14	0.7	64	TGI [6]: 54%
COc1ccc(C(C#N)(CCCCCN2CCc3cc(OC)c(OCCN(C)C)cc3C2)Sc2ccc(C)cc2)cc1OC (stereo not given)	6.1	6.68	–	–	–
COc1ccc(C(C#N)(CCCCCN2CCc3cc4c(cc3C2)OCO4)Sc2ccc(C)cc2)cc1OC (stereo not given)	6.08	30	3.09	–	ILS at 25 mg/kg [7]: 16%; ILS at 25 mg/kg [8]: 38%; ILS [9]: 24%
COc1ccc(C(C#N)(CCCCCN2Cc3cc(OC)c(OCCn4ccnc4)cc3C2)Sc2ccc(C)cc2)cc1OC (stereo not given)	5.23	8.37	0.5	–	–
COc1cc2c(cc1OC)CN(CCCCCCC(Sc1ccc(C)cc1)c1ccc(OC)c(O[Si](C)(C)C(C)(C)C)c1)CC2 (stereo not given)	–	49.1	10.7	–	logP [1]: 11.68
COc1ccc(C(C#N)(CCCCCN2CCc3ccccc3C2)Sc2ccc(C)cc2)cc1OC (stereo not given)	6.72	24.7	2.56	–	ILS at 25 mg/kg [7]: 11%; ILS at 25 mg/kg [8]: 27%; ILS [9]: 14%
COc1ccc(C(C#N)(CCCCN2CCc3cc(OC)c(OC)cc3C2)Sc2ccc(C)cc2)cc1OC (stereo not given)	5.65	41.8	0.62	–	–
COc1ccc(C(CCCN2CCc3cc(OC)c(OC)cc3C2)Sc2ccc(C)cc2)cc1OC (stereo not given)	6.36	25.8	1.23	–	–
COc1cc2c(cc1OC)CN(CCCCCC(Sc1ccc(C)cc1)c1ccc3c(c1)OCO3)CC2 (stereo not given)	7.31	15.9	0.5	100	TGI [5]: 39%
CCC(CCCCCN1CCc2cc(OC)c(OC)cc2C1)(Sc1ccc(C)cc1)c1ccc(OC)c(OC)c1 (stereo not given)	8.34	11.8	1.23	77	TGI [6]: 72%
COc1cc2c(cc1OC)CN(CCCCCCC(Sc1ccc(C)cc1)c1ccc(OC)c(OCCn3ccnc3)c1)CC2 (stereo in doubt; 37b)	7.63	5.52	–	–	Relative tumor growth ([4]; 8 mg/kg): 72; TGI [6]: 67%; IC50 ([3]; s1b1-20): 0.69 µM
COc1ccc(C(C#N)(CCCCCN2Cc3cc(OC)c(OC)cc3C2)SC2CCCCC2)cc1OC (stereo in doubt; 46)	5.65	11.8	0.26	–	–
COc1ccc(C(C#N)(CCCCCN2CCc3cc(OC)c(OCCn4ccnc4)cc3C2)Sc2ccc(C)cc2)cc1OC (stereo in doubt; 48)	5.86	11.6	0.53	–	–
COc1ccc(CCN(C)CCCC(C#N)(c2ccc(OC)c(OC)c2)C(C)C)cc1OC (stereo not given) [VERAPAMIL]	–	–	17.3	–	–

Source: ChEMBL document CHEMBL1132241, “Novel multidrug resistance reversal agents” (J Med Chem, 1999)
